In series [1] the test system is RAW264.7. The series is described as follows: Antiinflammatory activity in mouse RAW264.7 cells assessed as inhibition of LPS-induced NO production at 10 uM relative to control. It counts as functional.
Series [2] deals with RAW264.7. The series is described as follows: Antiinflammatory activity in mouse RAW264.7 cells assessed as inhibition of LPS-induced NO production at 40 uM relative to control. It counts as functional.
In series [3] the target is T1, Tyrosine-protein phosphatase non-receptor type 1 (Homo sapiens) (UniProt P18031).
T1 sequence (whole entry): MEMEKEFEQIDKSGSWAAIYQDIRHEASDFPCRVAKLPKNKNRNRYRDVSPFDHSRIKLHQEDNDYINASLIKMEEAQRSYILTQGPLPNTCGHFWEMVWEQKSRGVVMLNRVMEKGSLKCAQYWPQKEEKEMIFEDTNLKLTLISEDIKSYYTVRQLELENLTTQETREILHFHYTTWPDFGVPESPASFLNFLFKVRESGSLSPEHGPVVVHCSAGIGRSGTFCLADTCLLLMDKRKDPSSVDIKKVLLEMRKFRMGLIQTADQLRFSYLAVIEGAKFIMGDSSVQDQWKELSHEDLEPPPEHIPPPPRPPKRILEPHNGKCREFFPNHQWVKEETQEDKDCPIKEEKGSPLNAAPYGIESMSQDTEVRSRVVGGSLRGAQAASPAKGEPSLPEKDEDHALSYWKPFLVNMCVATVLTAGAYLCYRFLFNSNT
As to the kind of experiment: Inhibition of PTP1B (unknown origin) at 10 uM.

The test system of series [4] is A549. As to the kind of experiment: Cytotoxicity against human A549 cells assessed as decrease in cell viability at 10 uM after 24 hrs by MTT assay. Format: functional, cell-based. (In general: Tetrazolium dyes change colour on reduction, which living cells bring about.)
Series [5] concerns Peritoneal macrophage. As to the kind of experiment: Inhibition of LPS-induced TNFalpha secretion in C57BL6J mouse peritoneal macrophages at 10 uM after 24 hrs. Format: functional, cell-based.
Series [6] concerns HepG2. The series is described as follows: Protection against acetaminophen-induced cell injury in human HepG2 cells at 10 uM after 24 hrs by MTT assay. It counts as functional, cell-based.
Series [7] deals with RAW264.7. As to the kind of experiment: Cytotoxicity against mouse RAW264.7 cells up to 100 uM. It counts as cell-based. In outline: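 Viability assessed in LPS-stimulated RAW264.7 macrophages during the NO-production assay, at concentrations up to 100 μM.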
Series [8] concerns Bel-7402. The series is described as follows: Cytotoxicity against human Bel7402 cells assessed as decrease in cell viability at 10 uM after 24 hrs by MTT assay. It counts as functional, cell-based.
In series [9] the test system is RAW264.7. The series is described as follows: Antiinflammatory activity in mouse RAW264.7 cells assessed as inhibition of LPS-induced NO production at 80 uM relative to control. Format: functional.
Series [10] has as its system BGC-823. As to the kind of experiment: Cytotoxicity against human BGC823 cells assessed as decrease in cell viability at 10 uM after 24 hrs by MTT assay. Format: functional, cell-based.
In series [11] the test system is RAW264.7. The series is described as follows: Antiinflammatory activity in mouse RAW264.7 cells assessed as inhibition of LPS-induced NO production at 20 uM relative to control. Format: functional.
The subject of series [12] is RAW264.7. As to the kind of experiment: Antiinflammatory activity in mouse RAW264.7 cells assessed as inhibition of LPS-induced NO production. It counts as functional, cell-based. In outline: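 NO release measured in LPS-stimulated RAW264.7 macrophages alongside an unstimulated control group; IC50 derived; dexamethasone as positive control.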
For series [13], the system named is A2780. The series is described as follows: Cytotoxicity against human A2780 cells assessed as decrease in cell viability at 10 uM after 24 hrs by MTT assay. Format: functional, cell-based.
Series [14] relates to HCT-8. The series is described as follows: Cytotoxicity against human HCT8 cells assessed as decrease in cell viability at 10 uM after 24 hrs by MTT assay. It counts as functional, cell-based.
The subject of series [15] is RAW264.7. The series is described as follows: Antiinflammatory activity in mouse RAW264.7 cells assessed as inhibition of LPS-induced NO production at 60 uM relative to control. It counts as functional.

Molecules are shown by their SMILES. Active and inactive are the calls of the source. The rule behind the calls is not given here. Where only a bound is given, the exact number is not on record here.

Consider `CC(C)=CCC/C(C)=C/C(=O)O[C@@H]1O[C@H](CO[C@@H]2O[C@@H](C)[C@H](O)[C@@H](O)[C@H]2O)[C@@H](O)[C@H](O)[C@H]1O`, for which the inhibition (commonly the drop in the measured response relative to a control, in per cent) at 10 µM in [1] is 21.4%. The inhibition at 40 µM in [2] is 29.2%. The inhibition result in [3] and in series [5] was “inactive” each time. The result in series [4], in series [6], in series [8], in [10], in [13] and in series [14] was inactive. Also, the Activity result in series [7] was “Non-Toxic”. The inhibition at 80 µM in [9] came out at 41%. The inhibition at 20 µM in series [11] is 21.4%. For the same molecule, in [12], the half-maximal inhibitory concentration (IC50) (as a rule, the concentration at which inhibition is half-maximal) was above 100 µM. In addition, the inhibition at 60 µM in series [15] was 33.4%.

On to `CC1=CC(=O)[C@H]2C[C@]1(O[C@@H]1O[C@H](COC(=O)c3ccccc3)[C@@H](O)[C@H](O)[C@H]1O)C2(C)CO` (stereo partly specified), for which, in [1], the inhibition at 10 µM amounted to 12.8%. Moreover, the inhibition at 40 µM in series [2] stood at 18.3%. Also, the inhibition result in [3] and in series [5] was “inactive” each time. Further, the outcome in series [4], in series [6], in series [8], in series [10], in series [13] and in series [14] was inactive. Besides, the Activity result in series [7] was “Non-Toxic”. Moreover, the inhibition at 80 µM in [9] is 45%. Besides, the inhibition at 20 µM in [11] came out at 16.2%. Also, the half-maximal inhibitory concentration (IC50) in [12] is above 100 µM. Besides, the inhibition at 60 µM in series [15] was determined as 31.9%.

As for `C[C@]1(C(=O)OC[C@H]2O[C@@H](O[C@]34CC5C3(COC(=O)c3ccccc3)[C@H]3O[C@]5(O)C[C@]4(C)O3)[C@H](O)[C@@H](O)[C@@H]2O)[C@@H]2CC[C@H](CO)[C@H]1C2`, the inhibition at 10 µM in series [1] came out at 16.5%. For the same molecule, the inhibition at 40 µM in series [2] came to 25.8%. Moreover, the inhibition entry in [3] and in series [5] was “inactive” in each case. Besides, the result in series [4], in series [6], in [8], in series [10], in series [13] and in series [14] was inactive. Moreover, in series [7], the Activity entry is on record as “Non-Toxic”. Also, the inhibition at 80 µM in series [9] turned out to be 44.6%. In addition, in [11], the inhibition at 20 µM is 22.8%. For the same molecule, the concentration for half-maximal inhibition (IC50) in series [12] is above 100 µM. In series [15], the inhibition at 60 µM was 29.3%.

Consider `C[C@]12CC(=O)[C@H]3C[C@@]1(O[C@@H]1O[C@H](CO)[C@@H](O)[C@H](O)[C@H]1O)O[C@@H](O2)[C@H]3COC(=O)c1ccccc1`, for which, in series [1], the inhibition at 10 µM came to 28%. Further, in series [2], the inhibition at 40 µM is 34.9%. Further, the inhibition result in [3] and in [5] was “inactive” throughout. The result in series [4], in series [6], in series [8], in series [10], in [13] and in series [14] was inactive. Moreover, the Activity result in [7] was “Non-Toxic”. The inhibition at 80 µM in series [9] came out at 61%. In addition, in [11], the inhibition at 20 µM stood at 29.6%. The half-inhibitory concentration (IC50) in series [12] is 60.1 µM. The inhibition at 60 µM in series [15] is 49.9%.

Regarding `C[C@@H]1C[C@H]2[C@@H]3CCC4=CC(=O)C=C[C@]4(C)[C@@]3(F)[C@@H](O)C[C@]2(C)[C@@]1(O)C(=O)CO` [DEXAMETHASONE], in [12], the IC50 is 8.3 µM.

On to `CC1=CC(=O)[C@H]2C[C@@]1(O[C@@H]1O[C@H](CO)[C@@H](O)[C@H](O)[C@H]1O)C2(C)COC(=O)c1ccccc1` (stereo partly specified), for which the inhibition at 10 µM in series [1] is 25.7%. The inhibition at 40 µM in series [2] came to 26%. Besides, the inhibition result in series [3] and in series [5] was “inactive” in each case. Besides, the result in series [4], in [6], in series [8], in series [10], in series [13] and in series [14] was inactive. The Activity entry in series [7] is given as “Non-Toxic”. Also, the inhibition at 80 µM in series [9] came to 61.7%. Besides, in series [11], the inhibition at 20 µM worked out at 19.3%. In addition, in series [12], the IC50 was 64.8 µM. In addition, the inhibition at 60 µM in series [15] came to 45.9%.

For the molecule `CC(C)c1ccc(CO[C@@H]2O[C@H](CO[C@@H]3O[C@@H](C)[C@H](O)[C@@H](O)[C@H]3O)[C@@H](O)[C@H](O)[C@H]2O)cc1`, in series [1], the inhibition at 10 µM stood at 22.2%. The inhibition at 40 µM in series [2] came out at 31.1%. Further, the inhibition result in series [3] and in series [5] was “inactive” each time. In addition, the outcome in [4], in series [6], in series [8], in series [10], in [13] and in [14] was inactive. The Activity entry in [7] was “Non-Toxic”. Further, the inhibition at 80 µM in series [9] stood at 52.4%. In [11], the inhibition at 20 µM was determined as 23.6%. Further, in [12], the IC50 is 97.5 µM. Further, in [15], the inhibition at 60 µM stood at 38.7%.

For the molecule `C[C@]1(C(=O)OC[C@H]2O[C@@H](O[C@]34CC5C3(COC(=O)c3ccccc3)[C@H]3O[C@]5(O)C[C@]4(C)O3)[C@H](O)[C@@H](O)[C@@H]2O)[C@@H]2CC[C@@H](CO)[C@H]1C2`, in [1], the inhibition at 10 µM is 19.7%. Also, the inhibition at 40 µM in [2] stood at 22.1%. Further, the inhibition entry in series [3] and in series [5] was “inactive” in each case. The outcome in series [4], in [6], in [8], in series [10], in series [13] and in series [14] was inactive. Moreover, the Activity result in series [7] is on record as “Non-Toxic”. In addition, the inhibition at 80 µM in series [9] came out at 40.7%. The inhibition at 20 µM in series [11] worked out at 20.9%. In addition, in series [12], the half-maximal inhibitory concentration (IC50) is above 100 µM. In addition, the inhibition at 60 µM in series [15] was 39.5%.

On to `CC1(C)[C@@H]2C[C@H]1[C@@H](O)C[C@@H]2C(=O)OC[C@H]1O[C@@H](O[C@]23CC4C2(COC(=O)c2ccccc2)[C@H]2O[C@]4(O)C[C@]3(C)O2)[C@H](O)[C@@H](O)[C@@H]1O`, for which the inhibition at 10 µM in [1] was 8.58%. Moreover, the inhibition at 40 µM in series [2] was 27.5%. In addition, the inhibition entry in series [3] and in series [5] was “inactive” in each case. Moreover, the result in series [4], in [6], in series [8], in [10], in series [13] and in series [14] was inactive. In addition, the Activity entry in [7] is “Non-Toxic”. The inhibition at 80 µM in [9] was determined as 40.8%. Moreover, the inhibition at 20 µM in series [11] was found to be 23.3%. Besides, in series [12], the IC50 was above 100 µM. Also, the inhibition at 60 µM in [15] is 38.7%.

For `C=C[C@@](C)(O)CC/C=C(\C)C(=O)OC[C@H]1O[C@@H](O[C@]23CC4C2(COC(=O)c2ccccc2)[C@H]2O[C@]4(O)C[C@]3(C)O2)[C@H](O)[C@@H](O)[C@@H]1O`, the inhibition at 10 µM in series [1] was 9.85%. In addition, the inhibition at 40 µM in [2] turned out to be 28.1%. Also, the inhibition entry in [3] and in series [5] was “inactive” throughout. Further, the outcome in [4], in series [6], in [8], in series [10], in [13] and in [14] was inactive. Further, the Activity result in series [7] is listed as “Non-Toxic”. Besides, the inhibition at 80 µM in series [9] turned out to be 41.3%. For the same molecule, in series [11], the inhibition at 20 µM is 22.6%. Further, the half-inhibitory concentration (IC50) in series [12] was above 100 µM. For the same molecule, in series [15], the inhibition at 60 µM was 38.1%.

(Values after ChEMBL document CHEMBL4145570, “Structures and Biological Evaluation of Monoterpenoid Glycosides from the Roots of Paeonia lactiflora” (J Nat Prod, 2018).)
